Laboratory results published in ChEMBL document CHEMBL1138849, “5-substituted tetrazoles as bioisosteres of carboxylic acids. Bioisosterism and mechanistic studies on glutathione reductase inhibitors as antimalarials” (J Med Chem, 2004).
Active and inactive are the calls of the source. The rule behind the calls is not given here.

Assays:
MRC5 = experiment: Cytotoxicity against human diploid embryonic lung cell line hMRC-5 was observed at conc. upto 32 uM; (No cytotoxicity); assay type: functional, cell-based
[1] = molecular target: Glutathione reductase (Plasmodium falciparum 3D7) (UniProt O15770); experiment: Ratio of Catalysis constant Michaelis-Menten constant of Plasmodium falciparum glutathione reductase
Chain of Glutathione reductase (Plasmodium falciparum 3D7) (O15770 whole entry): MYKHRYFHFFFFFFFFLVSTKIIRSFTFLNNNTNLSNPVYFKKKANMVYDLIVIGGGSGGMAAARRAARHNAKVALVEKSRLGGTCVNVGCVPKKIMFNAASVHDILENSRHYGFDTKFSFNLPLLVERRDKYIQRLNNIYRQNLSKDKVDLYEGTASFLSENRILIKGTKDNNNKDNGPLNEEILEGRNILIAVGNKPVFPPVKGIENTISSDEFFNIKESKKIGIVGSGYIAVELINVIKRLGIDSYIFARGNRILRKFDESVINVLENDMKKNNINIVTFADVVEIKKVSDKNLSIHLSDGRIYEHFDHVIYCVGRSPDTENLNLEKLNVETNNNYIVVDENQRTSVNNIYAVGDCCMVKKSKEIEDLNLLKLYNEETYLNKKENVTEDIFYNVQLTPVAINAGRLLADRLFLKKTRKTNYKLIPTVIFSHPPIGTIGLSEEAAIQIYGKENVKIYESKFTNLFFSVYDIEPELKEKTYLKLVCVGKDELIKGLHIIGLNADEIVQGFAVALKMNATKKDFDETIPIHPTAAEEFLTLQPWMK
Outline: (§1)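 Recombinant human or P. falciparum GR run as a quinone reductase without GSSG. Mix: 100 mM phosphate pH 7.0, 200 mM KCl, 100 μM NADPH, 1% DMSO, enzyme, and naphthoquinone at 10 levels from 10 to 400 μM. NADPH oxidation read at 340 nm (ε 6.22 mM⁻¹ cm⁻¹). Steady-state rates fitted to Michaelis–Menten by nonlinear regression to give Km and Vmax; kcat and kcat/Km calculated.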

[2] = molecular target: T1, Glutathione reductase, mitochondrial (Homo sapiens) (UniProt P00390); experiment: Catalysis constant against human glutathione reductase; outline: as §1
T1 sequence (whole entry): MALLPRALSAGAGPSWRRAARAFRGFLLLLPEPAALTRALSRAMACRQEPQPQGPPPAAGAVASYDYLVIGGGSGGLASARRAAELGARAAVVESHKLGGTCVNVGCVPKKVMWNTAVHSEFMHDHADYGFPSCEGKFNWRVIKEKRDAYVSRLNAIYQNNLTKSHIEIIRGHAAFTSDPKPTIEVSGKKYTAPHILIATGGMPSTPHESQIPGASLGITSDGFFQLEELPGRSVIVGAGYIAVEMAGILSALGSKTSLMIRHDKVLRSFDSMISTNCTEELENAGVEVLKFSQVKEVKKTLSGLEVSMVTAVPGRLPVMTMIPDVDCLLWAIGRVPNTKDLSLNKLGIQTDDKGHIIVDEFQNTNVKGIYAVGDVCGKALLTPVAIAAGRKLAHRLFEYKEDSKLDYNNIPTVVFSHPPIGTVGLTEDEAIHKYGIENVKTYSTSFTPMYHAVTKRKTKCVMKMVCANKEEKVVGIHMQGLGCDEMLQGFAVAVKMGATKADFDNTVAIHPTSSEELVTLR

[3] = molecular target: Glutathione reductase (Plasmodium falciparum 3D7) (UniProt O15770); experiment: Catalysis constant against Plasmodium falciparum glutathione reductase; outline: as §1
[4] = molecular target: T1, Glutathione reductase, mitochondrial (Homo sapiens); experiment: Ratio of Catalysis constant Michaelis-Menten constant of human glutathione reductase; outline: as §1

| SMILES | Cytotoxicity (MRC5) | also measured |
| --- | --- | --- |
| CC1=C(CCCCCC(=O)NCCC#N)C(=O)c2ccccc2C1=O | inactive |  |
| CC1=CC(=O)c2ccccc2C1=O |  | K cat/Km [1]: 1990 M⁻¹ s⁻¹; K cat [2]: 0.16 s⁻¹; K cat [3]: 0.16 s⁻¹; K cat/Km [4]: 5330 M⁻¹ s⁻¹ |
| CC1=C(CCCCCc2nnnn2CCC#N)C(=O)c2ccccc2C1=O | inactive |  |
| CC1=C(CCCc2nnnn2CCC#N)C(=O)c2ccccc2C1=O | inactive |  |
| CC1=C(CCCCC(=O)NCCC#N)C(=O)c2ccccc2C1=O | inactive |  |
| CC1=C(CCCCc2nnnn2CCC#N)C(=O)c2ccccc2C1=O | inactive |  |
| CC1=C(CCCCC(=O)O)C(=O)c2ccccc2C1=O | inactive |  |
| CC1=C(CCCCCC(=O)OCCN(C)C)C(=O)c2ccccc2C1=O | inactive |  |
| CC1=C(CCCCCC(=O)O)C(=O)c2ccccc2C1=O | inactive |  |
| CC1=C(CCCC(=O)NCCC#N)C(=O)c2ccccc2C1=O | inactive |  |
